Experimental data collected from several papers.
Protocols differ between the studies behind these lines.
PKN1: Serine/threonine-protein kinase N1 (PKN1, Homo sapiens, UniProt Q16512)
CA9: Carbonic anhydrase 9 (CA9, Homo sapiens, UniProt Q16790)
PRSS1: Serine protease 1 (PRSS1, Bos taurus, UniProt P00760)
SIRT5: NAD-dependent protein deacylase sirtuin-5, mitochondrial (SIRT5, Homo sapiens, UniProt Q9NXA8)
HCK: Tyrosine-protein kinase HCK (HCK, Homo sapiens, UniProt P08631)
MCL1: Induced myeloid leukemia cell differentiation protein Mcl-1 (MCL1, Homo sapiens, UniProt Q07820)

Compound | target | assay | setting | IC50
NS(=O)(=O)c1ccc(Nc2nc(OCC3CCCCC3)c3[nH]cnc3n2)cc1 | PKN1 | enzyme activity, inhibitor | – | 828 nM
CC(OC(=O)C1CCCN(C(=O)c2ccc(Cl)cc2)C1)C(=O)Nc1ccc(S(N)(=O)=O)cc1 (stereo not drawn) | CA9 | enzyme activity, inhibitor | – | 42.7 nM
COc1cc(/C=N/n2c(C)nc3ccc(C)cc3c2=O)cc([N+](=O)[O-])c1O | PRSS1 | enzyme activity, inhibitor | – | 55700 nM
O=c1c(O)c(-c2ccc(O)c(O)c2)oc2cc(O)cc(O)c12 | Sulfotransferase 1A1 (SULT1A1, Homo sapiens, UniProt P50225, R213H) | enzyme activity, inhibitor | – | 232 nM
CC(NC(=O)c1ccccc1/N=C/c1c(O)ccc2ccccc12)c1ccccc1 (stereo not drawn) | SIRT5 | enzyme activity, inhibitor, HPLC | – | > 100000 nM
CNC(=O)c1cc2c(Oc3ccc(NC(=O)C4(C(=O)Nc5ccc(F)cc5)CC4)cc3)ccnc2cc1OC | HCK | enzyme activity, inhibitor, radiometric | – | 24 nM
COc1cc2c(c(OC)c1OC)-c1c(cc3c(c1OC)OCO3)[C@H](OC(=O)c1ccccc1)[C@@](C)(O)[C@@H](C)C2 | Cytochrome P450 3A5 (CYP3A5, Homo sapiens, UniProt P20815) | enzyme activity, inhibitor | 15 min, pH 7.4 | 590 nM
CN(C)Cc1ccc(N2CCN(C(=O)c3ccc(Cl)c(S(N)(=O)=O)c3)CC2)nc1 | CA9 | enzyme activity, inhibitor | – | 5700 nM
O=C1NC(=O)C(c2cnc3ccccn23)=C1c1cn2c3c(cc(F)cc13)CN(C(=O)N1CCCCC1)CC2 | PKN1 | enzyme activity, inhibitor | – | 108 nM
CNC(=O)c1ccc(NC(=O)CN(Cc2ccc(Cl)cc2)C(=O)c2ccc(S(N)(=O)=O)c(C)c2)c(F)c1 | CA9 | enzyme activity, inhibitor | – | 28.8 nM
CN1CCN(c2ccc(Nc3ncc4cc(C#N)c(=O)n(C5CCCC5)c4n3)cc2)CC1 | Ribosomal protein S6 kinase alpha-6 (RPS6KA6, Homo sapiens, UniProt Q9UK32) | enzyme activity, inhibitor | – | 101 nM
Cc1nc2ccc(Br)cc2c(=O)n1/N=C/c1ccc(C(=O)O)cc1 | PRSS1 | enzyme activity, inhibitor | – | 213000 nM
O=C(NS(=O)(=O)c1ccc(COc2ccccc2)cc1)c1cccc(-c2cc(Cl)cc(Cl)c2)c1 | MCL1 | ligand displacement, FP | – | 5100 nM
Cc1ccc(S(=O)(=O)N=C2C=C(Sc3nnc[nH]3)C(=O)c3ccccc32)cc1 | MCL1 | ligand displacement, FP | – | 450 nM
CCc1ccc(/C=N/n2c(C)nc3ccc(C)cc3c2=O)s1 | PRSS1 | enzyme activity, inhibitor | – | 224000 nM
CCS(=O)(=O)c1cccc(-c2cc(C(=O)NC3CCN(C)CC3)c(C)c3[nH]c4ncc(C)cc4c23)c1 | PKN1 | enzyme activity, inhibitor | – | 86 nM
COc1cc(NCC(=O)Nn2c(C)nc3ccc(Cl)cc3c2=O)cc(OC)c1OC | PRSS1 | enzyme activity, inhibitor | – | 54300 nM
Cc1cc(C(=O)N2CCN(Cc3nc(-c4ccc(Cl)cc4)no3)CC2)ccc1S(N)(=O)=O | CA9 | enzyme activity, inhibitor | – | 81 nM
CN1CCN(Cc2ccc(-c3cnc4[nH]cc(-c5ccc6[nH]ccc6c5)c4c3)cc2)CC1 | PKN1 | enzyme activity, inhibitor | – | 178 nM
Cc1ccc(C(=O)NCCC(=O)NCc2cc(S(N)(=O)=O)ccc2F)c(O)c1 | CA9 | enzyme activity, inhibitor | – | 1660 nM

Compound | target | assay | setting | IC50
O=C(O)CCNC(=S)NCCCC[C@H](NS(=O)(=O)c1cccc(F)c1)C(=O)N[C@@H](Cc1c[nH]c2ccccc12)C(=O)NC1CCC1 | SIRT5 | enzyme activity, inhibitor, fluorescence | – | 93 nM
COc1cc(/C=N/n2c(C)nc3ccc(Br)cc3c2=O)ccc1OCc1ccc(Cl)cc1 | PRSS1 | enzyme activity, inhibitor | – | 47800 nM
O=C(Nc1ccncc1)c1cc2ccccc2o1 | Amine oxidase [flavin-containing] B (MAOB, Homo sapiens, UniProt P27338) | enzyme activity, inhibitor, fluorescence | – | 6900 nM
CCNC(=O)[C@H](CCCNC(=N)CF)NC(=O)c1ccccc1 | Protein-arginine deiminase type-4 (PADI4, Homo sapiens, UniProt Q9UM07) | enzyme activity, inhibitor | – | 24300 nM
NS(=O)(=O)c1ccc(NC2=NC(=O)/C(=C\c3ccc(C(=O)O)cc3)S2)cc1 | CA9 | enzyme activity, inhibitor | – | 122 nM
O=C(O)c1ccc(-c2c[nH]c3ncc(-c4ccccc4)cc23)cc1C1CCCC1 | PKN1 | enzyme activity, inhibitor | – | 220 nM
COC(=O)C1CCCCN1C(=O)c1cccc(NC(=O)CSc2ccc(S(N)(=O)=O)cc2)c1 (stereo not drawn) | CA9 | enzyme activity, inhibitor | – | 91 nM
CN/C(=N/CCSCc1nc[nH]c1C)NC#N | Solute carrier family 22 member 7 (SLC22A7, Homo sapiens, UniProt Q9Y694) | transporter uptake, inhibitor | – | 22000 nM
COCCOc1ccc2c(c1)ncn2-c1ccc2cccc(N3CCC(N)CC3)c2n1 | PKN1 | enzyme activity, inhibitor | – | 36 nM
CC(C)C[C@H](NC(=O)[C@H]1O[C@@H]1C(=O)O)C(=O)NCCCCN=C(N)N | Cathepsin L2 (CTSV, Homo sapiens, UniProt O60911) | enzyme activity, inhibitor | – | 5.41 nM
CC[C@@H](C(=O)Nc1ccc(C(N)=O)c(F)c1)n1cc(OC)c(-c2cc(Cl)ccc2-n2cc(C(F)(F)F)nn2)cc1=O | Urokinase-type plasminogen activator (PLAU, Homo sapiens, UniProt P00749) | enzyme activity, inhibitor | – | > 10000 nM
NS(=O)(=O)c1ccc(NC2=NC(=O)C(CC(=O)Nc3ccc(Br)cc3)S2)cc1 (stereo not drawn) | CA9 | enzyme activity, inhibitor | – | 52 nM
Cc1c[nH]c2nc(Nc3ccc(N4CCN(C)CC4)c(F)c3)nc(-c3cccc(CC#N)c3)c12 | PKN1 | enzyme activity, inhibitor | – | 187 nM
CC1Cc2c(-c3cn(C)nn3)cccc2N1Cc1ccoc1C(=O)Nc1ccc(S(N)(=O)=O)cc1 (stereo not drawn) | CA9 | enzyme activity, inhibitor | – | 11.2 nM
CCOCc1nc(O)c(-c2nnc(Cc3ccc(Cl)cn3)o2)c(O)c1-c1c(OC)cccc1OC | Beta-1 adrenergic receptor (ADRB1, Homo sapiens, UniProt P08588) | ligand displacement, radioligand | – | > 30000 nM
COc1ccc(C2=NN(C3CCCCCC3)C(=O)[C@@H]3CC=CC[C@H]23)cc1-c1ccc(C(=O)NCC(N)=O)cc1 (relative stereo) | 3',5'-cyclic-AMP phosphodiesterase 4C (PDE4C, Homo sapiens, UniProt Q08493) | enzyme activity, inhibitor | – | 1000 nM
CN1CCC(Nc2nc(Nc3ccc(Oc4ccccc4)cc3)c3c(=O)[nH]cc(Br)c3n2)CC1 | PKN1 | enzyme activity, inhibitor | – | 101 nM
Cc1cnc(-c2ccc(-c3ccc(NC(=O)Nc4c(F)cc(F)cc4F)cc3F)c3c2C(=O)NC3)[nH]1 | HCK | enzyme activity, inhibitor | – | 2.5 nM
CCCC[C@H](NC(=O)[C@H](C)c1c(C)[nH]c2ccc(O)cc12)c1ncc(-c2cc3ccccc3nc2OC)[nH]1 | Histone deacetylase 9 (HDAC9, Homo sapiens, UniProt Q9UKV0) | enzyme activity, inhibitor | – | > 45000 nM
